FGF22 binding: binders of human FGF22 protein, primary screen, FGF22 synaptogenesis inhibitor project, biophysical, thermal shift, single point; hit rate 1.5% among 340,000; Fibroblast growth factor 22 (Homo sapiens), Q9HCT0; activity (Tm shift, normalised), % at 9.99 µM; recombinant FGF22 thermal shift, SYPRO orange fluorescence; percent of sucrose octasulfate shift, DMSO zero;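 active means mean Tm shift, scaled 0 neutral to 100 positive control, at about 1.3% or above, every replicate too, limit read from the data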
Target sequence (Q9HCT0 whole entry, looked up): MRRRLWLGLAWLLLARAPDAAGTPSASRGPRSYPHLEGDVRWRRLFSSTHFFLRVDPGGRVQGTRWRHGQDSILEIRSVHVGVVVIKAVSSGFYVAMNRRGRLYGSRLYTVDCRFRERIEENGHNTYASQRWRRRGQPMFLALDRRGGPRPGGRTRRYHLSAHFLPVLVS
C2C12 statin: suppressors of statin myotoxicity in C2C12 myotubes, primary screen, cell-based, single point, plate reader; C2C12 myotubes + simvastatin, ATP luminescence, 48 h; scaled: DMSO 0, geranylgeraniol control 100; rescue of ATP level, % at 7.49 µM; hit rate 0.78% among 330,000; AID 602340, 2012;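 active means mean ATP rescue above about 67%, or every replicate alone reaching that limit, limit read from the data, passing the limit was not always enough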;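 further: myotubes were challenged with 10 µM simvastatin during compound exposure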
Ecoli rRNA inh: reduced GFP signal of wild-type E. coli, primary screen, bacterial rRNA inhibitor project, GFP/RFP fluorescence, OD600, single point | GFP signal change (wild-type ribosome), % (test concentration not listed) | hit rate 1.6% among 350,000 | E. coli WT GFP vs humanized-ribosome RFP mutants, 24 h; active compounds read low; DMSO median 0, no signal -100;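 active means significant combined selectivity score with lowered wild-type GFP, culture density cut under 30%, mutant RFP and density less affected; inactive means any of these conditions unmet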
SIRT5 inh: SIRT5 desuccinylase inhibitors, primary screen, biochemical, fluorescence imaging, single point, set 5. Purified SirT5, succinyl-peptide AMC, trypsin-coupled fluorescence. inhibition, % at 15 µM. hit rate 1.1% among 330,000. AID 652115, 2013; in the data active means inhibition above about 15%
Target sequence (Q9NXA8 whole entry, looked up): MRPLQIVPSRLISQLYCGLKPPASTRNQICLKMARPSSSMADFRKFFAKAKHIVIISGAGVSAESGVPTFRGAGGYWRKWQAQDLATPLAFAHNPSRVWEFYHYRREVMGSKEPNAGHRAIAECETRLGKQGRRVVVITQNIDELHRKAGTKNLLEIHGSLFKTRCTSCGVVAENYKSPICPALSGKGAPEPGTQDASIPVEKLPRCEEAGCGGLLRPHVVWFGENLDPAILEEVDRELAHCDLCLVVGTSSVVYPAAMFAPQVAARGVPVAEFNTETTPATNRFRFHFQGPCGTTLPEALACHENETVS
E-selectin induc: E-selectin induction in HUVECs, primary screen, imaging, HUVEC, immunofluorescence imaging, single point. activation, % at 7.58 µM. normalized: neutral wells 0, TNF-alpha wells 100. P16581. hit rate 0.37% among 260,000;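 active means mean E-selectin-positive cell signal at least 10% of the positive control, reached in at least 60% of replicates, without over 20% cell loss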
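System: HUVEC, human umbilical vein endothelial cells; quantity: 3,000 cells/well; buffer or medium: EGM-2 medium, gelatin-coated wells; dosing: single-point compound dose; detection: immunofluorescence imaging; evaluation: % PE-positive cells; benchmarks: TNF-alpha, DMSO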
FN deposit inh: inhibitors of fibronectin matrix deposition, primary screen, AH1F cells, Alexa488-fibronectin fluorescence, plate reader; hit rate 0.086% among 350,000; inhibition, % at 12.6 µM; AH1F fibroblasts, overnight;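 active means mean inhibition across replicates of 30% or more, regardless of how many single replicates reach that level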;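 further: positive control wells lacked labelled fibronectin entirely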
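Schedule: 1 h cell adhesion before compound, then overnight fibronectin incubation; test system: AH1F fibroblast monolayer depositing Alexa488-labelled fibronectin into matrix; quantity: 10000 AH1F cells per well; probe or stimulus: fluorescent fibronectin at 24 nM final; signal: fluorescence, ex 485 nm, em 525 nm; evaluation: percent inhibition as loss of matrix-bound fibronectin fluorescence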
Numbers without * were called inactive; . = no result given. Shown are actives, neighbours in structure and some others; about 4% of the full set was active somewhere.

SMILES | FGF22 binding | C2C12 statin | Ecoli rRNA inh | SIRT5 inh | E-selectin induc | FN deposit inh
Cc1ccc(S(=O)(=O)Nc2cccc3c2O[C@@H](CN(C)Cc2ccc(-c4ccccc4)cc2)[C@H](C)CN([C@@H](C)CO)C3=O)cc1 | -0.3 | 11.7 | 0.6 | -0.1 | -0.1 | .
CCOC(=O)NC(N(O)c1cccc(Cl)c1)C(Cl)(Cl)Cl (centres undefined) | -0.6 | . | -28.5* | -3.1 | . | 7.4
COc1ccc(CN(C)C[C@H]2Oc3ccc(NC(=O)Cc4cn(C)c5ccccc45)cc3C(=O)N([C@H](C)CO)C[C@H]2C)cc1 | 0.2 | 16.8 | -0.2 | 5.4 | -0.5 | .
CO/N=C\CC(=O)Nc1ccc(Cl)cc1Cl | 42.9* | . | 13.6 | -3.4 | . | -6.2
CCOC(=O)C1=C(C)NC2=C(C(=O)c3ccccc32)C1c1cccc2ccccc12 (centres undefined) | 0.3 | -52.0 | -19.4* | -2.5 | 7.1 | -30.7
O=C1OC(Oc2ccccc2)(c2ccccc2)c2ccccc21 (centres undefined) | . | 13.4 | . | . | . | -7.8
CC1([N+](=O)[O-])COC(c2cccc3ccccc23)OC1 (centres undefined) | . | 22.4 | -21.9* | . | 0.0 | 5.6
CC1(C(=O)NCCCN2CCOCC2)Oc2cccnc2NC1=O (centres undefined) | 43.3* | 9.6 | -3.8 | -2.5 | . | 5.0
C[C@H]1CCCCO[C@H](CN(C)CC2CCCCC2)[C@@H](C)CN([C@@H](C)CO)C(=O)c2cc(NC(=O)Nc3cccc4ccccc34)ccc2O1 | 1.1 | . | -7.0 | 0.2 | 1.4 | .
COc1ccc(C#Cc2ccc([C@@H]3[C@@H](CO)N4C(=O)CN(C(=O)c5cccnc5)C[C@H]34)cc2)cc1 | . | . | 2.2 | 4.5 | -0.3 | .
Cc1cc(C=O)c(C)n1-c1cc(C(=O)O)cc(C(=O)O)c1 | 0.0 | . | 16.8 | 19.7* | . | 3.4
C(#CSCc1ccccc1)SCc1ccccc1 | 0.0 | 8.6 | 0.4 | -4.2 | -0.1 | -4.8
COc1ccccc1-c1cn(CC[C@H]2CC[C@@H](NC(=O)c3cnccn3)[C@@H](CO)O2)nn1 | 0.1 | 2.9 | -2.3 | 5.0 | 0.3 | 2.4
CCOC(=O)c1ccc(N(C(=O)c2ccco2)C(C(=O)NC2CCCCC2)c2ccncc2)cc1 (centres undefined) | -0.3 | 0.1 | 3.9 | -0.7 | 35.3* | -5.0
CCCN(CC(=O)Nc1ccc(Cl)cc1Cl)Cc1cc(=O)n2ccsc2n1 | 0.2 | 7.6 | -45.5* | 2.3 | -0.2 | 3.3
COc1cccc(-c2ccc(C#N)c(=O)[nH]2)c1 | 43.3* | . | . | -6.4 | . | -10.5
Cc1noc(C)c1NC(=O)Nc1ccc2c(c1)C(=O)N([C@H](C)CO)C[C@@H](C)[C@@H](CN(C)S(=O)(=O)c1ccccc1)O2 | . | . | 2.3 | . | 1.8 | .
C#CC[N+](C)(C)CCN1C(=O)C2C(c3ccccc3)C=CC(c3ccccc3)C2C1=O (centres undefined) | 0.1 | 3.2 | 11.6 | -2.2 | . | 5.9
CCCCc1c(C)nc2ccc(C)cc2c1SCCC(=O)O | 0.1 | 5.0 | -32.4 | 1.2 | 29.2* | 8.6
C[C@H](CO)N1C[C@H](C)[C@H](CN(C)C(=O)NC2CCCC2)Oc2cc(-c3cccnc3)ccc2S1(=O)=O | -0.3 | 1.3 | -5.7 | 2.0 | -3.3 | -5.1
CC(=O)NC(=S)Nc1sc2c(c1C(N)=O)CCC(C)C2 (centres undefined) | -0.1 | . | -27.6* | -2.0 | . | .
COc1cc(Cl)c(CNC[C@H]2O[C@@H](n3cnc(C(N)=O)n3)[C@H](O)[C@@H]2O)c(Cl)c1O | 43.0* | 4.8 | 17.3 | . | 0.1 | 5.1
C[C@@H]1CN([C@H](C)CO)C(=O)c2cc(C#CCN(C)C)cnc2O[C@@H]1CN(C)C(=O)CCN1CCCCC1 | -0.2 | 15.8 | -7.3 | 0.4 | -0.3 | 8.6
COc1ccc(C2CC(c3cccs3)=NN2S(C)(=O)=O)cc1 (centres undefined) | 0.3 | 14.4 | 1.4 | -2.1 | 4.7 | 13.4
O=C(NCCN1CCCC1)c1cc2c(c(-c3cccc(C4=CCCC4)c3)n1)[C@@H](CCO)N(CC1CC1)C2 | . | . | 4.4 | . | . | -9.5
SMILES | FGF22 binding | C2C12 statin | Ecoli rRNA inh | SIRT5 inh | E-selectin induc | FN deposit inh
Fc1cnc(N2CCc3ccccc32)nc1N1CCc2ccccc21 | . | -21.3 | . | . | . | -1.0
Cc1ccccc1CN1CCc2c(OCC(=O)N3CCCc4ccccc43)cccc2C1=O | . | . | . | . | . | 13.7
C/C=C/c1ccc([C@@H]2[C@H]3CN(S(=O)(=O)c4ccc(F)cc4)CCCCN3[C@H]2CO)cc1 | -0.2 | 19.2 | 9.4 | 15.6* | 0.2 | .
CCOc1cc2c(cc1OCC)CN(C(=O)c1cccc(S(=O)(=O)N3CCCC3)c1)CC2 | 0.1 | 23.5 | -19.1* | -2.3 | . | -1.7
O=C(Nc1ccc(Cl)cc1)N[C@@H]1CC[C@@H](CCNS(=O)(=O)c2ccccc2F)O[C@@H]1CO | -0.1 | -9.2 | -9.7 | 0.2 | 0.4 | 7.3
COc1cccc(C=C2Cc3ccccc3C2=O)c1 | -0.2 | . | -16.7* | -1.3 | -0.2 | 3.8
C[C@@H]1CN([C@@H](C)CO)C(=O)c2cccc(NC(=O)C3CCOCC3)c2O[C@@H]1CN(C)Cc1ccncc1 | -0.2 | -1.0 | 0.2 | 0.8 | 228.0* | -4.9
COc1ccc2c3c(n(C)c2c1)[C@H](CO)N(C(C)=O)CC31CCN(Cc2ccccc2OC)CC1 | 0.0 | . | 0.8 | -2.4 | -0.2 | -20.0
COc1ccc(C(=O)NC(=S)Nc2ccc(Cc3ccncc3)cc2)cc1 | 43.7* | . | 4.5 | 14.9 | . | .
O=C(CN1CCN(c2ccc(O)cc2)CC1)Nc1ccccc1C(=O)NCCc1ccccc1 | 0.1 | -28.9 | -24.9* | 1.7 | 66.5* | 2.5
Cc1ccc(S(=O)(=O)N2[C@@H](c3ccccc3)C(C(=O)O)=CC[C@H]2c2cccs2)cc1 | -0.1 | 6.9 | -35.8 | -0.9 | 0.2 | -0.5
CCC1CCCCN1C(=O)CSc1nnc(-c2ccc(Cl)cc2)o1 (centres undefined) | -0.1 | 7.7 | 1.4 | . | . | -5.9
C[C@H]1CN([C@@H](C)CO)C(=O)c2cc(NS(=O)(=O)c3cccs3)ccc2O[C@H]1CN(C)S(C)(=O)=O | 0.0 | 48.5 | -2.5 | -2.5 | 448.9* | .
COc1ccc(C(=O)C2CCN(C(=S)NCCc3ccccc3)CC2)cc1 | 0.0 | . | 5.1 | 16.2* | 3.0 | -0.9
CO[C@H]1CN(C)C(=O)c2cc(NC(=O)CC(F)(F)F)ccc2OC[C@@H](C)N(C(C)=O)C[C@@H]1C | -0.1 | . | 2.6 | 6.0 | -0.4 | 4.6
CC1(C)CC(=O)C=C(c2ccccc2-c2ccc3cc[nH]c3c2)C1=O | 43.4* | 9.6 | -34.5 | . | -0.1 | -2.8
